Results from ChEMBL document CHEMBL1125502, “Structural requirements for neuropeptide Y18-36-evoked hypotension: a systematic study” (1992).
Where a SMILES comes first, the peptide text is derived from it.

These molecules were tested on Rattus norvegicus (assay: Change in mean arterial pressure measured 5 min after intra arterial administration at 0.4 mg/kg to male rats.).
Assay type: functional, Artery
Design: unit not given here
Method in brief: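 Conscious, freely moving male Sprague-Dawley rats (240–280 g) with arterial catheters; peptide in saline given IA as a 100-µL bolus (100 µg). MAP recorded by pressure transducer, calculated as [[…] + diastolic]. Baseline set by saline vehicle injection before dosing; change read 5 min post-dose relative to pre-dose control. Mean ± SEM, n ≥ 3.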

Structure (SMILES)	Delta MAP
CC[C@H](C)[C@H](NC(=O)[C@H](Cc1ccc(O)cc1)NC(=O)[C@H](Cc1c[nH]cn1)NC(=O)[C@H](CCCN=C(N)N)NC(=O)[C@H](CC(C)C)NC(=O)[C@H](C)NC(=O)[C@H](CO)NC(=O)[C@H](Cc1ccc(O)cc1)NC(=O)[C@H](Cc1ccc(O)cc1)NC(=O)[C@H](CCCN=C(N)N)NC(=O)[C@H](C)N)C(=O)N[C@@H](CC(N)=O)C(=O)N[C@@H](CC(C)C)C(=O)N[C@H](C(=O)N[C@H](C(=O)N[C@@H](CCCN=C(N)N)C(=O)N[C@@H](CCC(N)=O)C(=O)N[C@@H](CCCN=C(N)N)C(=O)N[C@@H](Cc1ccc(O)cc1)C(=O)N[C@@H](Cc1ccc(O)cc1)C(=O)O)[C@@H](C)O)[C@@H](C)CC	-8.35
CC[C@H](C)[C@H](NC(=O)[C@H](Cc1ccc(O)cc1)NC(=O)[C@H](Cc1c[nH]cn1)NC(=O)[C@H](CCCN=C(N)N)NC(=O)[C@H](CC(C)C)NC(=O)[C@H](C)NC(=O)[C@H](CO)NC(=O)[C@H](Cc1ccc(O)cc1)NC(=O)[C@H](Cc1ccc(O)cc1)NC(=O)[C@H](CCCN=C(N)N)NC(=O)[C@H](C)NC(C)=O)C(=O)N[C@@H](CC(N)=O)C(=O)N[C@@H](CC(C)C)C(=O)N[C@H](C(=O)N[C@H](C(=O)N[C@@H](CCCN=C(N)N)C(=O)N[C@@H](CCC(N)=O)C(=O)N[C@@H](CCCN=C(N)N)C(=O)N[C@@H](Cc1ccc(O)cc1)C(N)=O)[C@@H](C)O)[C@@H](C)CC	12
CC[C@H](C)[C@H](NC(=O)[C@H](Cc1ccc(O)cc1)NC(=O)[C@H](Cc1c[nH]cn1)NC(=O)[C@H](CCCN=C(N)N)NC(=O)[C@H](CC(C)C)NC(=O)[C@H](C)NC(=O)[C@H](CO)NC(=O)[C@H](Cc1ccc(O)cc1)NC(=O)[C@H](Cc1ccc(O)cc1)NC(=O)[C@H](CCCN=C(N)N)NC(=O)[C@H](C)N)C(=O)N[C@@H](CC(N)=O)C(=O)N[C@@H](CC(C)C)C(=O)N[C@H](C(=O)N[C@H](C(=O)N[C@@H](CCCN=C(N)N)C(=O)N[C@@H](CCC(N)=O)C(=O)N[C@@H](CCCN=C(N)N)C(=O)N[C@@H](Cc1ccc(O)cc1)C(=O)O)[C@@H](C)O)[C@@H](C)CC	-4.75
CC[C@H](C)[C@H](NC(=O)[C@H](Cc1ccccc1)NC(=O)[C@H](Cc1c[nH]cn1)NC(=O)[C@H](CCCN=C(N)N)NC(=O)[C@H](CC(C)C)NC(=O)[C@H](C)NC(=O)[C@H](CO)NC(=O)[C@H](Cc1ccccc1)NC(=O)[C@H](Cc1ccccc1)NC(=O)[C@H](CCCN=C(N)N)NC(=O)[C@H](C)N)C(=O)N[C@@H](CC(N)=O)C(=O)N[C@@H](CC(C)C)C(=O)N[C@H](C(=O)N[C@H](C(=O)N[C@@H](CCCN=C(N)N)C(=O)N[C@@H](CCC(N)=O)C(=O)N[C@@H](CCCN=C(N)N)C(=O)N[C@@H](Cc1ccccc1)C(N)=O)[C@@H](C)O)[C@@H](C)CC (H-ARFFSALRHFINLITRQRF-NH2)	12.33
CC[C@H](C)[C@H](NC(=O)[C@H](Cc1ccccc1)NC(=O)[C@H](Cc1c[nH]cn1)NC(=O)[C@H](CCCN=C(N)N)NC(=O)[C@H](CC(C)C)NC(=O)[C@H](C)NC(=O)[C@H](CO)NC(=O)[C@H](Cc1ccc(O)cc1)NC(=O)[C@H](Cc1ccccc1)NC(=O)[C@H](CCCN=C(N)N)NC(=O)[C@H](C)N)C(=O)N[C@@H](CC(N)=O)C(=O)N[C@@H](CC(C)C)C(=O)N[C@H](C(=O)N[C@H](C(=O)N[C@@H](CCCN=C(N)N)C(=O)N[C@@H](CCC(N)=O)C(=O)N[C@@H](CCCN=C(N)N)C(=O)N[C@@H](Cc1ccccc1)C(N)=O)[C@@H](C)O)[C@@H](C)CC (H-ARFYSALRHFINLITRQRF-NH2)	3
CC[C@H](C)[C@H](NC(=O)[C@H](Cc1ccccc1)NC(=O)[C@H](Cc1c[nH]cn1)NC(=O)[C@H](CCCN=C(N)N)NC(=O)[C@H](CC(C)C)NC(=O)[C@H](C)NC(=O)[C@H](CO)NC(=O)[C@H](Cc1ccccc1)NC(=O)[C@H](Cc1ccc(O)cc1)NC(=O)[C@H](CCCN=C(N)N)NC(=O)[C@H](C)N)C(=O)N[C@@H](CC(N)=O)C(=O)N[C@@H](CC(C)C)C(=O)N[C@H](C(=O)N[C@H](C(=O)N[C@@H](CCCN=C(N)N)C(=O)N[C@@H](CCC(N)=O)C(=O)N[C@@H](CCCN=C(N)N)C(=O)N[C@@H](Cc1ccccc1)C(N)=O)[C@@H](C)O)[C@@H](C)CC (H-ARYFSALRHFINLITRQRF-NH2)	7.66
CC(C)C[C@H](NC(=O)[C@H](C)NC(=O)[C@H](CO)NC(=O)[C@H](Cc1ccc(O)cc1)NC(=O)[C@H](Cc1ccc(O)cc1)NC(=O)[C@H](CCCN=C(N)N)NC(=O)[C@H](C)N)C(N)=O (H-ARYYSAL-NH2)	3.33
CC(C)C[C@H](NC(=O)[C@H](C)NC(=O)[C@H](CO)NC(=O)[C@H](Cc1ccc(O)cc1)NC(=O)[C@H](Cc1ccc(O)cc1)NC(=O)[C@H](CCCN=C(N)N)NC(=O)[C@H](C)N)C(=O)N[C@@H](CCCN=C(N)N)C(N)=O (H-ARYYSALR-NH2)	4.67
CC[C@H](C)[C@H](NC(=O)[C@H](Cc1ccccc1)NC(=O)[C@H](Cc1c[nH]cn1)NC(=O)[C@H](CCCN=C(N)N)NC(=O)[C@H](CC(C)C)NC(=O)[C@H](C)NC(=O)[C@H](CO)NC(=O)[C@H](Cc1ccc(O)cc1)NC(=O)[C@H](Cc1ccc(O)cc1)NC(=O)[C@H](CCCN=C(N)N)NC(=O)[C@H](C)N)C(=O)N[C@@H](CC(N)=O)C(=O)N[C@@H](CC(C)C)C(=O)N[C@H](C(=O)N[C@H](C(=O)N[C@@H](CCCN=C(N)N)C(=O)N[C@@H](CCC(N)=O)C(=O)N[C@@H](CCCN=C(N)N)C(=O)N[C@@H](Cc1ccccc1)C(N)=O)[C@@H](C)O)[C@@H](C)CC (H-ARYYSALRHFINLITRQRF-NH2)	-6
CC(C)C[C@H](NC(=O)[C@H](C)NC(=O)[C@H](CO)NC(=O)[C@H](Cc1ccc(O)cc1)NC(=O)[C@H](Cc1ccc(O)cc1)NC(=O)[C@H](CCCN=C(N)N)NC(=O)[C@H](C)N)C(=O)N[C@@H](CCCN=C(N)N)C(=O)N[C@@H](Cc1c[nH]cn1)C(=O)N[C@@H](Cc1ccc(O)cc1)C(N)=O (H-ARYYSALRHY-NH2)	-12
CC[C@H](C)[C@H](NC(=O)[C@H](Cc1ccc(O)cc1)NC(=O)[C@H](Cc1c[nH]cn1)NC(=O)[C@H](CCCN=C(N)N)NC(=O)[C@H](CC(C)C)NC(=O)[C@H](C)NC(=O)[C@H](CO)NC(=O)[C@H](Cc1ccc(O)cc1)NC(=O)[C@H](Cc1ccc(O)cc1)NC(=O)[C@H](CCCN=C(N)N)NC(=O)[C@H](C)N)C(=O)N[C@@H](CC(N)=O)C(=O)N[C@@H](CC(C)C)C(=O)N[C@H](C(=O)N[C@H](C(N)=O)[C@@H](C)O)[C@@H](C)CC (H-ARYYSALRHYINLIT-NH2)	0

What follows are molecules tested on Rattus norvegicus (assay: Plasma histamine level of the peptide after intra arterial administration at time 5 min in rats).
Assay type: functional, organism-based

Structure (SMILES)	Plasma histamine [ng/mL]
CC[C@H](C)[C@H](NC(=O)[C@H](Cc1ccc(O)cc1)NC(=O)[C@H](Cc1c[nH]cn1)NC(=O)[C@H](CCCN=C(N)N)NC(=O)[C@H](CC(C)C)NC(=O)[C@H](C)NC(=O)[C@H](CO)NC(=O)[C@H](Cc1ccc(O)cc1)NC(=O)[C@H](Cc1ccc(O)cc1)NC(=O)[C@H](CCCN=C(N)N)NC(=O)[C@H](C)NC(C)=O)C(=O)N[C@@H](CC(N)=O)C(=O)N[C@@H](CC(C)C)C(=O)N[C@H](C(=O)N[C@H](C(=O)N[C@@H](CCCN=C(N)N)C(=O)N[C@@H](CCC(N)=O)C(=O)N[C@@H](CCCN=C(N)N)C(=O)N[C@@H](Cc1ccc(O)cc1)C(N)=O)[C@@H](C)O)[C@@H](C)CC	31.1

The molecules below were run on Rattus norvegicus (assay: Plasma histamine level of the peptide after intra arterial administration at time 0 min in rats).
Assay type: functional, organism-based

Structure (SMILES)	Plasma histamine [ng/mL]
CC[C@H](C)[C@H](NC(=O)[C@H](Cc1ccc(O)cc1)NC(=O)[C@H](Cc1c[nH]cn1)NC(=O)[C@H](CCCN=C(N)N)NC(=O)[C@H](CC(C)C)NC(=O)[C@H](C)NC(=O)[C@H](CO)NC(=O)[C@H](Cc1ccc(O)cc1)NC(=O)[C@H](Cc1ccc(O)cc1)NC(=O)[C@H](CCCN=C(N)N)NC(=O)[C@H](C)NC(C)=O)C(=O)N[C@@H](CC(N)=O)C(=O)N[C@@H](CC(C)C)C(=O)N[C@H](C(=O)N[C@H](C(=O)N[C@@H](CCCN=C(N)N)C(=O)N[C@@H](CCC(N)=O)C(=O)N[C@@H](CCCN=C(N)N)C(=O)N[C@@H](Cc1ccc(O)cc1)C(N)=O)[C@@H](C)O)[C@@H](C)CC	16
